From the M2OR odorant receptor database
Positions count from the first letter of the chain named.

Tests used:
Details in all cases: stereoisomer not certain
[1] = target: T1, Or10j5 (Mus musculus) (UniProt Q62007)
T1 sequence (whole entry): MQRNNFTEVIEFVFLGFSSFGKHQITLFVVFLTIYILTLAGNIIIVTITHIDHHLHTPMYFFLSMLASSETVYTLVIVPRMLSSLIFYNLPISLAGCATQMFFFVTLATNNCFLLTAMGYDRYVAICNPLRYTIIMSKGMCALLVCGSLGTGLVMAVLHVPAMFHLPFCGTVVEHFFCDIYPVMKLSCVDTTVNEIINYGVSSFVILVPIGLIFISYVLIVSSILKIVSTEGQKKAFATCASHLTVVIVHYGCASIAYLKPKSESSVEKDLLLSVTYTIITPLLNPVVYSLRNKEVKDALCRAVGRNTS
In short: (§1)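 Transient luciferase assays in mammalian cell lines were common, though methods varied by source. The values come from published papers and their supplementary material, with extra details from the original authors when needed. Responsive refers to a measured signal the original authors judged statistically different from baseline, and non-responsive (inactive) to the remainder.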

[2] = target: T2, OR9A4 (Homo sapiens) (UniProt Q8NGU2)
T2 sequence (whole entry): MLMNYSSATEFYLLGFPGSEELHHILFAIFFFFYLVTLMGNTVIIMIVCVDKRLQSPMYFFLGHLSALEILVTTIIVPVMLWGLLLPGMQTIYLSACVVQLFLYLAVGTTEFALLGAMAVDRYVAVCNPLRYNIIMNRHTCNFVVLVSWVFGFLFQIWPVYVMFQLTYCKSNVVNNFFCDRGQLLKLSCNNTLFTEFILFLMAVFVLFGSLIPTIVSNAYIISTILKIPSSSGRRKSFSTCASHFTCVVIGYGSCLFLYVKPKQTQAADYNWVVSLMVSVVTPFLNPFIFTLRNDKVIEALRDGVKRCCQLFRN
In short: as §1

[3] = target: T3, OR9G1 (Homo sapiens) (UniProt Q8NH87)
T3 sequence (whole entry): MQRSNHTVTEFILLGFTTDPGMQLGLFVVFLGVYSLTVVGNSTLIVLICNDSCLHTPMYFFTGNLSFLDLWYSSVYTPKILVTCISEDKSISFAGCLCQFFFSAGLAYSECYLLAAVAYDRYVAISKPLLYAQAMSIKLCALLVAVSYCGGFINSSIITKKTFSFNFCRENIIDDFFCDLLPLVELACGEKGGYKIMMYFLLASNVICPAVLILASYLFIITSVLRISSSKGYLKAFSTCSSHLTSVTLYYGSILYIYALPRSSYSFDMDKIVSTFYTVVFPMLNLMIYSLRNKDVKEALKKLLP
In short: as §1

[4] = target: T4, OR9G4 (Homo sapiens) (UniProt Q8NGQ1)
T4 sequence (whole entry): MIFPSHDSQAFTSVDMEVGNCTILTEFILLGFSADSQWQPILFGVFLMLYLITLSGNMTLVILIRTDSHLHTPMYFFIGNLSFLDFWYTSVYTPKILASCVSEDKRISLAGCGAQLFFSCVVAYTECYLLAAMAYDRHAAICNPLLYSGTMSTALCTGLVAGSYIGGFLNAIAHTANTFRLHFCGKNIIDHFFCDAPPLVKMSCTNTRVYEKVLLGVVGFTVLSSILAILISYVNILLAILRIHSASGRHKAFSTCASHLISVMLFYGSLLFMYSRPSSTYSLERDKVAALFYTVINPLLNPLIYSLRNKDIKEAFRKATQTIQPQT
In short: as §1

[5] = system: T5, OR9G4 H6Y N206D V222A
T5 sequence (whole entry): T4 sequence (whole entry) with H6Y, N206D, V222A
In short: as §1

[6] = system: T6, OR9G4 N206D V222A
T6 sequence (whole entry): T4 sequence (whole entry) with N206D, V222A
In short: as §1

[7] = system: T7, OR9G9
T7 sequence (whole entry): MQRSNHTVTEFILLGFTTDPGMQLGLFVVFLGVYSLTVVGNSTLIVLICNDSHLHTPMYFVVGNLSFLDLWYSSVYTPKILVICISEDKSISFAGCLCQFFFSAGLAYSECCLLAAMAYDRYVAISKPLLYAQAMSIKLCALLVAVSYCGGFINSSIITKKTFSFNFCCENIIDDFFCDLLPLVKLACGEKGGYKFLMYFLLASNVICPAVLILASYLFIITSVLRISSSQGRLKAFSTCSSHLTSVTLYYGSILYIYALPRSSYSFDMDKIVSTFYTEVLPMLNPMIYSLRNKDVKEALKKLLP
In short: as §1

[8] = target: T8, OR9I1 (Homo sapiens) (UniProt Q8NGQ6)
T8 sequence (whole entry): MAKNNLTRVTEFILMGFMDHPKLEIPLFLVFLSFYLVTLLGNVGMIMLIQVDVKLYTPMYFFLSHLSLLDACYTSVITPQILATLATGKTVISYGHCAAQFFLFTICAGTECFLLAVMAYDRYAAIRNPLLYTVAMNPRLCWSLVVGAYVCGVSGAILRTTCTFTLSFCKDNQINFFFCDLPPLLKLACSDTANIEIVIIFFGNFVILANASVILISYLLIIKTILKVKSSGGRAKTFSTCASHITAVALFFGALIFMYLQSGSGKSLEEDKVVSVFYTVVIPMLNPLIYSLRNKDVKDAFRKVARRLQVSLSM
In short: as §1

[9] = target: T9, OR9K2 (Homo sapiens) (UniProt Q8NGE7)
T9 sequence (whole entry): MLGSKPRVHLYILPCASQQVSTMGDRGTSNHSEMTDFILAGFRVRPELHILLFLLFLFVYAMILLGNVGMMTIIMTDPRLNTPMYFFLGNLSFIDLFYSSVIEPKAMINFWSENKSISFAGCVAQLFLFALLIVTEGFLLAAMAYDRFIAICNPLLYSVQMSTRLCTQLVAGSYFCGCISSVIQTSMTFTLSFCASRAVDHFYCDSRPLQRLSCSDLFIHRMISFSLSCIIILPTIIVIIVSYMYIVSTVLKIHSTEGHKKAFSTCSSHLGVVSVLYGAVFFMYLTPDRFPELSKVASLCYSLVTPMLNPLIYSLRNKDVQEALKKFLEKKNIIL
In short: as §1

[10] = system: T10, OR9K2 R207H
T10 sequence (whole entry): T9 sequence (whole entry) with R207H
In short: as §1

[11] = target: T11, OR9Q1 (Homo sapiens) (UniProt Q8NGQ5)
T11 sequence (whole entry): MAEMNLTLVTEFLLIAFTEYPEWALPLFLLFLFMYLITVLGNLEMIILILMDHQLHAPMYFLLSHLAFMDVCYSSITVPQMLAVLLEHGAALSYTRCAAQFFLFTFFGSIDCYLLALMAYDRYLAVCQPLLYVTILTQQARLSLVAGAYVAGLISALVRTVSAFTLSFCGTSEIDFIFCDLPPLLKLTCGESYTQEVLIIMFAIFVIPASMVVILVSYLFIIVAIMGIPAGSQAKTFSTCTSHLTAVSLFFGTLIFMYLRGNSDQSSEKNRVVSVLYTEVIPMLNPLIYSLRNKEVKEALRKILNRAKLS
In short: as §1

[12] = system: T12, OR9Q1 A83T
T12 sequence (whole entry): T11 sequence (whole entry) with A83T
In short: as §1

[13] = target: T13, OR9Q2 (Homo sapiens) (UniProt Q8NGE9)
T13 sequence (whole entry): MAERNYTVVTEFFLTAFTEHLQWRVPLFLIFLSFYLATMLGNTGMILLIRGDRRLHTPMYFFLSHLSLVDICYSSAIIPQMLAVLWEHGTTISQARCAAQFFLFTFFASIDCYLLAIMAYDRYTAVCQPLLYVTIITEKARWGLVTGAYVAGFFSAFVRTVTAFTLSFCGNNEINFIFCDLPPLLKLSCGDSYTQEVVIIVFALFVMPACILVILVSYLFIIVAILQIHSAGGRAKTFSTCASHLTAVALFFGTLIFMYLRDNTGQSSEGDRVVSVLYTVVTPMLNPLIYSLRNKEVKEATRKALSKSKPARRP
In short: as §1

[14] = system: T14, OR9Q2 C179R
T14 sequence (whole entry): T13 sequence (whole entry) with C179R
In short: as §1

[15] = target: T15, Or1m1 (Mus musculus) (UniProt Q8VFM9)
T15 sequence (whole entry): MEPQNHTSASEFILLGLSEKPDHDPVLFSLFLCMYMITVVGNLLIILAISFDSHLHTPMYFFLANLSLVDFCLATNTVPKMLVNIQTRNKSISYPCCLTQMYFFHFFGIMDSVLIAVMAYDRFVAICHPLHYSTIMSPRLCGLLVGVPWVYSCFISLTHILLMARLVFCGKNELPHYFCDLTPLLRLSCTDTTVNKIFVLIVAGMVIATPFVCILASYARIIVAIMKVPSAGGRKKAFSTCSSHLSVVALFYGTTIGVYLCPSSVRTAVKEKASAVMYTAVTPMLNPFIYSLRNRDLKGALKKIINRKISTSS
In short: as §1

[16] = target: T16, Or2c1 (Mus musculus) (UniProt P23275)
T16 sequence (whole entry): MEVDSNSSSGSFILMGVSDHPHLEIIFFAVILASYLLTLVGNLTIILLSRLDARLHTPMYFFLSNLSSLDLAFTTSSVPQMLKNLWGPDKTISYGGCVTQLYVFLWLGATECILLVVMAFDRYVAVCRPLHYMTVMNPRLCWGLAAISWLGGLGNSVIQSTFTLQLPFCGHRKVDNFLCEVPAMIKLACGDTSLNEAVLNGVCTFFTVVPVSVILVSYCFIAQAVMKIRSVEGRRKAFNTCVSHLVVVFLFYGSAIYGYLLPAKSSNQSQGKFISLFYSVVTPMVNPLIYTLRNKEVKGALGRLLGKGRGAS
In short: as §1

[17] = target: T17, Or5ar1 (Mus musculus) (UniProt Q8VGS3)
T17 sequence (whole entry): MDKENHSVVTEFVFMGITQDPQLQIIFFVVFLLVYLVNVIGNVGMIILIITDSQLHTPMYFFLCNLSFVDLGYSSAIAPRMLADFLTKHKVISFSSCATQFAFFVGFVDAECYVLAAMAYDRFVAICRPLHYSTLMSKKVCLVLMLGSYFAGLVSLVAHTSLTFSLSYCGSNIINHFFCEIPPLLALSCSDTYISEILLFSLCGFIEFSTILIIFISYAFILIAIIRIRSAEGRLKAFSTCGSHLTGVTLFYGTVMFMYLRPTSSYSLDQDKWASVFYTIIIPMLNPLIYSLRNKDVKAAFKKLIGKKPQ
In short: as §1

[18] = target: T18, OR9G9 (Homo sapiens) (UniProt P0C7N8)
T18 sequence (whole entry): T7 sequence (whole entry) with G193C
In short: as §1

Measured: odorant receptor agonist call;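 also: active if original authors judged signal statistically different from baseline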

O=C(O)CCCBr
inactive: [1]

CC1=C(O)C(=O)OC1C (configuration not stated)
not listed: [1] | [15] | [16] | [17] | [18]
inactive: all other assays above

O=C([O-])CCCCC(=O)[O-].[H+].[H+]
inactive: [1]

CCCCCCCO
inactive: [1] | [15] | [16] | [17]

O=C(O)CCCCCC(=O)O
inactive: [1]

CCC1OC(C)=C(O)C1=O (configuration not stated)
not listed: [1] | [15] | [16] | [17] | [18]
inactive: all other assays above

CCCCCCC=CCCC=O
not listed: [1] | [7] | [9] | [15] | [16] | [17]
inactive: all other assays above

CCCCCCCCCCCC=O
inactive: [1]

CCCCCCCCCCC(=O)O
inactive: [1]
